From ChEMBL document CHEMBL1127676, “Structure-activity relationships in a series of 5-[(2,5-dihydroxybenzyl)amino]salicylate inhibitors of EGF-receptor-associated tyrosine kinase: importance of additional hydrophobic aromatic interactions” (J Med Chem, 1994)
pIC50: −log10 of the molar value.

Tests used:
[1] = target: T1, Epidermal growth factor receptor (Homo sapiens, UniProt P00533); assay: Inhibitory potency against protein tyrosine kinase activity associated with EGFR was evaluated using ER 22 cell membrane
T1 sequence (P00533 whole entry): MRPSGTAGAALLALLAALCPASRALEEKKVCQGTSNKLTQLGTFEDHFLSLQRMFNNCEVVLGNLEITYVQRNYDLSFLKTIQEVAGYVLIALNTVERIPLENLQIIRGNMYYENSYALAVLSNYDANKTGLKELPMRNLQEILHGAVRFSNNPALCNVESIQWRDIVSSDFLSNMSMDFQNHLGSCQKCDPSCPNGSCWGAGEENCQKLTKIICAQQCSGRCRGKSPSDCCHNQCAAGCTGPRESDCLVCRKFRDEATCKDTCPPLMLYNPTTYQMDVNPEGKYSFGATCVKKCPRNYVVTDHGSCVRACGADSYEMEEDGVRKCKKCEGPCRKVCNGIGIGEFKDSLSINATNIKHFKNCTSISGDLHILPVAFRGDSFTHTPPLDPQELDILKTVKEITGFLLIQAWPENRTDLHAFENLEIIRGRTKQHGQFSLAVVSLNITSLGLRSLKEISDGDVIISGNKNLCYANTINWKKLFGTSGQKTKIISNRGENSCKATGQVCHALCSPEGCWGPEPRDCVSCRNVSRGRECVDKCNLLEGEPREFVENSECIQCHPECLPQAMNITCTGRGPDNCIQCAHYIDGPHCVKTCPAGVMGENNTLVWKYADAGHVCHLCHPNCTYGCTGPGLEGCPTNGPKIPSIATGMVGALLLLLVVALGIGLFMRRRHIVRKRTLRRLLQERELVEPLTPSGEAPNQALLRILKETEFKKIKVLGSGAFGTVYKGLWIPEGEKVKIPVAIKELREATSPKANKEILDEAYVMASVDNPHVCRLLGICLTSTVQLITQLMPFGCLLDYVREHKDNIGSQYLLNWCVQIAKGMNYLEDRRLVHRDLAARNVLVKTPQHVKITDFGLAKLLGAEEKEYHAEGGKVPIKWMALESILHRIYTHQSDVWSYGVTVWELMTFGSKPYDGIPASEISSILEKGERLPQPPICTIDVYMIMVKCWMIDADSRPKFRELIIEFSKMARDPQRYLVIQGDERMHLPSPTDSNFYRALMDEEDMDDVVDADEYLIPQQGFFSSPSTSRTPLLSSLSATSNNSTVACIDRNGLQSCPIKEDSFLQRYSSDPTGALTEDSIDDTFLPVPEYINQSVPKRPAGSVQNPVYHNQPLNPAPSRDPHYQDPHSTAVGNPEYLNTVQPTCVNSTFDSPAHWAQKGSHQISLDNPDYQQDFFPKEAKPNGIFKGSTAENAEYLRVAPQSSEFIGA

[2] = target: T1, Epidermal growth factor receptor; conditions: 20 uM
[3] = target: T1, Epidermal growth factor receptor; conditions: ER 22; 10 uM
[4] = target: T1, Epidermal growth factor receptor; assay: Inhibition of EGFR(epidermal growth factor receptor) autophosphorylation in ER22 cell membranes
Protein kinase C (PKC) = assay: Inhibition of rat PKC(protein kinase-C); assay type: protein assay
In short: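 PKC partially purified from rat brain by DEAE-cellulose chromatography and assayed in vitro with a commercial PKC assay kit; inhibitors tested for inhibition of the kinase activity.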

[5] = Inhibition of PKA(protein kinase-A)
[6] = target: T1, Epidermal growth factor receptor; conditions: ER 22; 10 uM; remark: listed apart in the source
[7] = target: T1, Epidermal growth factor receptor; conditions: 5 uM
[8] = target: T1, Epidermal growth factor receptor; conditions: ER 22; 10 uM; remark: listed apart in the source
[9] = target: T1, Epidermal growth factor receptor; conditions: ER 22; 100 uM
[10] = target: T1, Epidermal growth factor receptor; conditions: ER 22; 10 uM; remark: listed apart in the source

SMILES | pIC50 [1] | also measured
CC(COC(=O)c1cc(NCc2cc(O)ccc2O)ccc1O)Cc1ccccc1 (centres undefined) | 6.44 | –
CC(C)(C)ONC(=O)c1cc(NCc2cc(O)ccc2O)ccc1O | 7.00 | inhibition [2]: 35%
CC(C)c1ccc(COC(=O)c2cc(NCc3cc(O)ccc3O)ccc2O)cc1 | 6.00 | –
CC(C)(C)CCOC(=O)c1cc(/N=C/c2cc(O)ccc2O)ccc1O | – | inhibition [3]: 10%
Cc1cc(C)cc(COC(=O)c2cc(NCc3cc(O)ccc3O)ccc2O)c1 | 5.52 | –
O=C(OCc1ccccc1)c1cc(NCc2cc(O)ccc2O)ccc1O | 7.10 | –
CC(C)CCCC(C)CCOC(=O)c1cc(NCc2cc(O)ccc2O)ccc1O (centres undefined) | 5.15 | pIC50 [4]: 4.60; pIC50 [5]: 5.00
CC(CCOC(=O)c1cc(/N=C/c2cc(O)ccc2O)ccc1O)CC(C)(C)C (centres undefined) | – | inhibition [6]: 20%
CCOC(=O)c1cc(NCc2cc(O)ccc2O)ccc1O | 6.40 | –
O=C(NOCc1ccccc1)c1cc(NCc2cc(O)ccc2O)ccc1O | 7.30 | –
CONC(=O)c1cc(/N=C/c2cc(O)ccc2O)ccc1O | 4.57 | –
COC(=O)Cc1cc(NCc2cc(O)ccc2O)ccc1O | 5.52 | –
O=C(O)Cc1cc(/N=C/c2cc(O)ccc2O)ccc1O | 4.46 | –
COC(=O)c1cc(NCc2cc(O)ccc2O)ccc1O | 6.22 | pIC50 [4]: 6.00; IC50 (Protein kinase C (PKC)): 400 µM; pIC50 [5]: 3.82
CCOC(=O)Cc1cc(NCc2cc(O)ccc2O)ccc1O | 5.15 | –
O=C(NOCc1ccccc1)c1cc(/N=C/c2cc(O)ccc2O)ccc1O | – | inhibition [7]: 43%; inhibition [8]: 8%
O=C(OCCC12C[C@H]3C[C@@H](C1)C[C@@H](C2)C3)c1cc(NCc2cc(O)ccc2O)ccc1O | < 5.30 | –
CCOC(=O)c1cc(/N=C/c2cc(O)ccc2O)ccc1O | 4.30 | –

SMILES | pIC50 [1] | also measured
CC(COC(=O)c1cc(/N=C/c2cc(O)ccc2O)ccc1O)CC(C)(C)C (centres undefined) | < 5.00 | –
O=P(O)(O)Cc1cc(NCc2cc(O)ccc2O)ccc1O | 5.52 | –
O=C(Oc1ccc(-c2ccccc2)cc1)c1cc(NCc2cc(O)ccc2O)ccc1O | 5.30 | –
COC(=O)c1cc(/N=C/c2cc(O)ccc2O)ccc1O | – | inhibition [9]: 56%
O=C(OCC1CCCCC1)c1cc(NCc2cc(O)ccc2O)ccc1O | 5.92 | –
CCOC(=O)Cc1cc(/N=C/c2cc(O)ccc2O)ccc1O | 4.00 | –
CCCCCCCCCCCCCCCCOC(=O)c1cc(NCc2cc(O)ccc2O)ccc1O | < 5.30 | –
O=C(Cc1cc(NCc2cc(O)ccc2O)ccc1O)NOCc1ccccc1 | 6.00 | –
CCOP(=O)(Cc1cc(/N=C/c2cc(O)ccc2O)ccc1O)OCC | < 4.00 | –
O=C(O)c1cc(NCc2cc(O)ccc2O)ccc1O [LAVENDUSTIN C] | – | IC50 (Protein kinase C (PKC)): > 100 µM; pIC50 [5]: < 4.00
O=C(Oc1cccc2ccccc12)c1cc(NCc2cc(O)ccc2O)ccc1O | 6.96 | –
CCOP(=O)(Cc1cc(NCc2cc(O)ccc2O)ccc1O)OCC | 5.40 | –
O=C(Oc1cccc(O)c1)c1cc(NCc2cc(O)ccc2O)ccc1O | 7.05 | –
CONC(=O)c1cc(NCc2cc(O)ccc2O)ccc1O | 6.52 | –
CC(C)CCCC(C)CCOC(=O)c1cc(/N=C/c2cc(O)ccc2O)ccc1O (centres undefined) | – | inhibition [10]: 20%
CC(CCOC(=O)c1cc(NCc2cc(O)ccc2O)ccc1O)CC(C)(C)C (centres undefined) | < 6.00 | –
CC(C)(C)ONC(=O)c1cc(/N=C/c2cc(O)ccc2O)ccc1O | – | inhibition [6]: 20%
CC(C)(C)OC(=O)c1cc(/N=C/c2cc(O)ccc2O)ccc1O | – | inhibition [6]: 15%

More lines, main results first:

pIC50 [1] | SMILES | also measured
6.40 | O=C(NO)c1cc(NCc2cc(O)ccc2O)ccc1O | –
5.89 | O=C(OC/C=C/c1ccccc1)c1cc(NCc2cc(O)ccc2O)ccc1O | –
5.22 | O=C(O)Cc1cc(NCc2cc(O)ccc2O)ccc1O | –
5.30 | CC(C)(C)ONC(=O)Cc1cc(NCc2cc(O)ccc2O)ccc1O | –
6.00 | CC(C)(C)OC(=O)c1cc(NCc2cc(O)ccc2O)ccc1O | –
7.52 | O=C(OCCCc1ccccc1)c1cc(NCc2cc(O)ccc2O)ccc1O | pIC50 [4]: 6.15; IC50 (Protein kinase C (PKC)): > 20 µM; pIC50 [5]: 4.96
~5.40 | CC(COC(=O)c1cc(NCc2cc(O)ccc2O)ccc1O)CC(C)(C)C (centres undefined) | pIC50 [4]: 5.10; IC50 (Protein kinase C (PKC)): 300 µM; pIC50 [5]: 5.00
6.15 | CC(C)(C)CCOC(=O)c1cc(NCc2cc(O)ccc2O)ccc1O | –
4.30 | O=C(Cc1cc(/N=C/c2cc(O)ccc2O)ccc1O)NOCc1ccccc1 | –
6.40 | O=C(OCCCCc1ccccc1)c1cc(NCc2cc(O)ccc2O)ccc1O | –
5.30 | O=C(O)c1cc(/N=C/c2cc(O)ccc2O)ccc1O | –
4.00 | COC(=O)Cc1cc(/N=C/c2cc(O)ccc2O)ccc1O | –
4.51 | CC(C)(C)ONC(=O)Cc1cc(/N=C/c2cc(O)ccc2O)ccc1O | –
6.89 | O=C(OCCc1ccccc1)c1cc(NCc2cc(O)ccc2O)ccc1O | pIC50 [4]: 6.70; pIC50 [5]: 5.40
6.40 | CC(CCOC(=O)c1cc(NCc2cc(O)ccc2O)ccc1O)c1ccccc1 (centres undefined) | –
7.15 | O=C(Oc1ccccc1)c1cc(NCc2cc(O)ccc2O)ccc1O | –
7.05 | O=C(Oc1ccc2ccccc2c1)c1cc(NCc2cc(O)ccc2O)ccc1O | –
